In ChEMBL document CHEMBL4373649, “Novel antimycobacterial C-21 amide derivatives of the antibiotic fusidic acid: synthesis, pharmacological evaluation and rationalization of media-dependent activity using molecular docking studies in the binding site of human serum albumin” (Medchemcomm, 2019):
Values after ≈ are worked out from the molar mass of the structure shown.

Tests used:
CHO-K1 = assay: Cytotoxicity against CHOK1 cells assessed as reduction in cell viability incubated for 48 hrs by MTT assay; assay type: cell-based; conditions: Cricetulus griseus, CHO-K1, 48 h
Outline: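 CHO-K1 cells seeded at 10^5 cells/well 24 h before exposure, medium then replaced with fresh medium containing compound; 48 h at 37 °C, 5% CO2, MTT added at 44 h for 4 h, formazan dissolved in DMSO, OD read at 540 nm. Triplicates; DMSO stocks 2 mg/mL, poorly soluble samples as suspensions; emetine reference; IC50 from non-linear dose-response fit.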

[1] = tested on: Mycobacterium tuberculosis; assay: Antimycobacterial activity against Mycobacterium tuberculosis H37RvMA ATCC 27294 cultured in protein-based Middlebrook 7H9 medium supplemented with glucose, albumin-dextrose-catalase and Tween 80 assessed as inhibition of bacterial growth incubated for 7 days in by alamar blue staining based assay; assay type: functional; conditions: H37RvMA ATCC 27294, 168 h
Outline: (§1)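 Broth microdilution MIC90 assay against H37RvMa (ATCC 27294). Culture grown to OD600 0.6–0.7, diluted 1:500. Compounds come from 10 mM DMSO stocks and are run as duplicate two-fold dilutions over 10 wells. Plates incubated at 37 °C, 5% CO2, humidified. AlamarBlue added on day 7 and incubated 24 h more, then read on day 8, visually (blue = no growth) or by fluorescence (excitation 540 nm).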

[2] = tested on: Mycobacterium tuberculosis; assay: Antimycobacterial activity against Mycobacterium tuberculosis H37RvMA ATCC 27294 cultured in non protein-based Middlebrook 7H9 medium supplemented with glucose-casitone-tyloxapol assessed as inhibition of bacterial growth incubated for 7 days in by alamar blue staining based assay; assay type: functional; conditions: H37RvMA ATCC 27294, 168 h
Outline: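 Medium is 7H9 with 0.03% Casitone, 0.4% glucose and 0.05% Tyloxapol. H37RvMa is grown to OD600 0.6–0.7 and diluted 1:500. Duplicate two-fold dilutions over 10 wells come from 10 mM DMSO stocks. Incubation at 37 °C, 5% CO2. AlamarBlue added on day 7. The MIC90 is the lowest concentration with no visible growth on day 8, or is read by fluorescence.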

[3] = tested on: Mycobacterium tuberculosis; assay: Antimycobacterial activity against Mycobacterium tuberculosis; assay type: functional; outline: as §1
[4] = Protein binding in human serum; assay type: ADME, cell-free; conditions: read-out: PB

Compound | IC50 (CHO-K1) | MIC90 [1] | MIC90 [2] | MIC90 [3] | fraction unbound [4]
COc1ccccc1NC(=O)/C(CCC=C(C)C)=C1\[C@@H](OC(C)=O)C[C@@]2(C)[C@H]1C[C@@H](O)[C@H]1[C@@]3(C)CC[C@@H](O)[C@@H](C)[C@@H]3CC[C@@]12C | 46.1 µM | 43.2 µM (≈ 26.9 µg/mL) | 6.2 µM (≈ 3.86 µg/mL) | – | –
CC(=O)O[C@H]1C[C@@]2(C)[C@@H](C[C@@H](O)[C@H]3[C@@]4(C)CC[C@@H](O)[C@@H](C)[C@@H]4CC[C@@]32C)/C1=C(\CCC=C(C)C)C(=O)Nc1ccc(F)cc1 | 39.9 µM | 125 µM (≈ 76.2 µg/mL) | 125 µM (≈ 76.2 µg/mL) | – | –
CC(=O)O[C@H]1C[C@@]2(C)[C@@H](C[C@@H](O)[C@H]3[C@@]4(C)CC[C@@H](O)[C@@H](C)[C@@H]4CC[C@@]32C)/C1=C(\CCC=C(C)C)C(=O)N[C@H](C)c1ccccc1Cl | 18.2 µM | > 125 µM | 10.1 µM (≈ 6.61 µg/mL) | – | –
CC(=O)O[C@H]1C[C@@]2(C)[C@@H](C[C@@H](O)[C@H]3[C@@]4(C)CC[C@@H](O)[C@@H](C)[C@@H]4CC[C@@]32C)/C1=C(\CCC=C(C)C)C(=O)N[C@H](C)c1ccc(F)cc1 | 8.24 µM | > 125 µM | > 125 µM | – | –
CC(=O)O[C@H]1C[C@@]2(C)[C@@H](C[C@@H](O)[C@H]3[C@@]4(C)CC[C@@H](O)[C@@H](C)[C@@H]4CC[C@@]32C)/C1=C(\CCC=C(C)C)C(=O)NCc1ccc(S(N)(=O)=O)cc1 | 30.2 µM | 62.3 µM (≈ 42.7 µg/mL) | 2.71 µM (≈ 1.86 µg/mL) | – | –
CC(=O)O[C@H]1C[C@@]2(C)[C@@H](C[C@@H](O)[C@H]3[C@@]4(C)CC[C@@H](O)[C@@H](C)[C@@H]4CC[C@@]32C)/C1=C(\CCC=C(C)C)C(=O)N[C@@H](C)c1ccc(F)cc1 | 47.4 µM | > 125 µM | 7.59 µM (≈ 4.84 µg/mL) | – | –
COC(=O)[C@H](NC(=O)/C(CCC=C(C)C)=C1\[C@@H](OC(C)=O)C[C@@]2(C)[C@H]1C[C@@H](O)[C@H]1[C@@]3(C)CC[C@@H](O)[C@@H](C)[C@@H]3CC[C@@]12C)c1ccccc1 | 42.9 µM | 38.8 µM (≈ 25.8 µg/mL) | 7.1 µM (≈ 4.71 µg/mL) | – | –
CC(=O)O[C@H]1C[C@@]2(C)[C@@H](C[C@@H](O)[C@H]3[C@@]4(C)CC[C@@H](O)[C@@H](C)[C@@H]4CC[C@@]32C)/C1=C(\CCC=C(C)C)C(=O)Nc1ccc(O)cc1 | 45.4 µM | > 125 µM | 6.9 µM (≈ 4.19 µg/mL) | – | –
CC(=O)O[C@H]1C[C@@]2(C)[C@@H](C[C@@H](O)[C@H]3[C@@]4(C)CC[C@@H](O)[C@@H](C)[C@@H]4CC[C@@]32C)/C1=C(\CCC=C(C)C)C(=O)N[C@@H](C)c1ccccc1 | 46 µM | > 125 µM | 8.9 µM (≈ 5.52 µg/mL) | – | –
COc1ccc(NC(=O)/C(CCC=C(C)C)=C2\[C@@H](OC(C)=O)C[C@@]3(C)[C@H]2C[C@@H](O)[C@H]2[C@@]4(C)CC[C@@H](O)[C@@H](C)[C@@H]4CC[C@@]23C)cc1 | 47.1 µM | > 125 µM | > 125 µM | – | –
CC(=O)O[C@H]1C[C@@]2(C)[C@@H](C[C@@H](O)[C@H]3[C@@]4(C)CC[C@@H](O)[C@@H](C)[C@@H]4CC[C@@]32C)/C1=C(\CCC=C(C)C)C(=O)N[C@@H](C)c1ccccc1Cl | 45.1 µM | 41.5 µM (≈ 27.2 µg/mL) | 9.8 µM (≈ 6.41 µg/mL) | – | –
CC(=O)O[C@H]1C[C@@]2(C)[C@@H](C[C@@H](O)[C@H]3[C@@]4(C)CC[C@@H](O)[C@@H](C)[C@@H]4CC[C@@]32C)/C1=C(\CCC=C(C)C)C(=O)N[C@@H](C)C1CCCCC1 | 44.7 µM | > 125 µM | 4.5 µM (≈ 2.82 µg/mL) | – | –
CC(=O)O[C@H]1C[C@@]2(C)[C@@H](C[C@@H](O)[C@H]3[C@@]4(C)CC[C@@H](O)[C@@H](C)[C@@H]4CC[C@@]32C)/C1=C(\CCC=C(C)C)C(=O)NCc1ccc(O)cc1 | > 50 µM | 125 µM (≈ 77.7 µg/mL) | 125 µM (≈ 77.7 µg/mL) | – | –
CC(=O)O[C@H]1C[C@@]2(C)[C@@H](C[C@@H](O)[C@H]3[C@@]4(C)CC[C@@H](O)[C@@H](C)[C@@H]4CC[C@@]32C)/C1=C(\CCC=C(C)C)C(=O)N[C@H](C)c1ccccc1 | 47.6 µM | > 125 µM | 11 µM (≈ 6.82 µg/mL) | – | –
CC(=O)O[C@H]1C[C@@]2(C)[C@@H](C[C@@H](O)[C@H]3[C@@]4(C)CC[C@@H](O)[C@@H](C)[C@@H]4CC[C@@]32C)/C1=C(\CCC=C(C)C)C(=O)NC1(c2ccccc2)CC1 | 36.8 µM | > 125 µM | 13.9 µM (≈ 8.78 µg/mL) | – | –
CC(=O)O[C@H]1C[C@@]2(C)[C@@H](C[C@@H](O)[C@H]3[C@@]4(C)CC[C@@H](O)[C@@H](C)[C@@H]4CC[C@@]32C)/C1=C(\CCC=C(C)C)C(=O)Nc1ccc(C)cc1 | > 50 µM | 125 µM (≈ 75.7 µg/mL) | > 125 µM | – | –

Compound | IC50 (CHO-K1) | MIC90 [1] | MIC90 [2] | MIC90 [3] | fraction unbound [4]
CC(=O)O[C@H]1C[C@@]2(C)[C@@H](C[C@@H](O)[C@H]3[C@@]4(C)CC[C@@H](O)[C@@H](C)[C@@H]4CC[C@@]32C)/C1=C(\CCC=C(C)C)C(=O)NCc1ccc(F)cc1 | 40.2 µM | 125 µM (≈ 78 µg/mL) | > 125 µM | – | –
CC(=O)O[C@H]1C[C@@]2(C)[C@@H](C[C@@H](O)[C@H]3[C@@]4(C)CC[C@@H](O)[C@@H](C)[C@@H]4CC[C@@]32C)/C1=C(\CCC=C(C)C)C(=O)N[C@@H](C(N)=O)c1ccccc1 | > 50 µM | 15.7 µM (≈ 10.2 µg/mL) | 9.1 µM (≈ 5.9 µg/mL) | – | –
COc1cccc(NC(=O)/C(CCC=C(C)C)=C2\[C@@H](OC(C)=O)C[C@@]3(C)[C@H]2C[C@@H](O)[C@H]2[C@@]4(C)CC[C@@H](O)[C@@H](C)[C@@H]4CC[C@@]23C)c1 | 42.7 µM | > 125 µM | > 125 µM | – | –
CC(=O)O[C@H]1C[C@@]2(C)[C@@H](C[C@@H](O)[C@H]3[C@@]4(C)CC[C@@H](O)[C@@H](C)[C@@H]4CC[C@@]32C)/C1=C(\CCC=C(C)C)C(=O)NCc1ccccc1 | 44.1 µM | 125 µM (≈ 75.7 µg/mL) | > 125 µM | – | –
CC(=O)O[C@H]1C[C@@]2(C)[C@@H](C[C@@H](O)[C@H]3[C@@]4(C)CC[C@@H](O)[C@@H](C)[C@@H]4CC[C@@]32C)/C1=C(\CCC=C(C)C)C(=O)N[C@H](C)C1CCCCC1 | > 50 µM | > 125 µM | 7.45 µM (≈ 4.66 µg/mL) | – | –
CC(=O)O[C@H]1C[C@@]2(C)[C@@H](C[C@@H](O)[C@H]3[C@@]4(C)CC[C@@H](O)[C@@H](C)[C@@H]4CC[C@@]32C)/C1=C(\CCC=C(C)C)C(=O)NCc1ccc(C)cc1 | > 50 µM | 125 µM (≈ 77.5 µg/mL) | > 125 µM | – | –
CC(=O)O[C@H]1C[C@@]2(C)[C@@H](C[C@@H](O)[C@H]3[C@@]4(C)CC[C@@H](O)[C@@H](C)[C@@H]4CC[C@@]32C)/C1=C(\CCC=C(C)C)C(=O)NC(C)c1ccc(F)cc1 (mixture of isomers) | 45.3 µM | > 125 µM | 19.8 µM | – | –
CC(=O)O[C@H]1C[C@@]2(C)[C@@H](C[C@@H](O)[C@H]3[C@@]4(C)CC[C@@H](O)[C@@H](C)[C@@H]4CC[C@@]32C)/C1=C(\CCC=C(C)C)C(=O)NC(C)c1ccncc1 (mixture of isomers) | > 50 µM | 125 µM | 13 µM | – | –
CC(=O)O[C@H]1C[C@@]2(C)[C@@H](C[C@@H](O)[C@H]3[C@@]4(C)CC[C@@H](O)[C@@H](C)[C@@H]4CC[C@@]32C)/C1=C(\CCC=C(C)C)C(=O)NC(C)c1ccc(C)cc1 (mixture of isomers) | 47.9 µM | > 125 µM | 2.91 µM | – | –
CC(=O)O[C@H]1C[C@@]2(C)[C@@H](C[C@@H](O)[C@H]3[C@@]4(C)CC[C@@H](O)[C@@H](C)[C@@H]4CC[C@@]32C)/C1=C(\CCC=C(C)C)C(=O)NC(C)c1cnccn1 (mixture of isomers) | > 50 µM | 62.5 µM | 17.5 µM | – | –
CC(=O)O[C@H]1C[C@@]2(C)[C@@H](C[C@@H](O)[C@H]3[C@@]4(C)CC[C@@H](O)[C@@H](C)[C@@H]4CC[C@@]32C)/C1=C(\CCC=C(C)C)C(=O)NC(C)c1cccnc1 (mixture of isomers) | > 50 µM | > 125 µM | 17.9 µM | – | –
CC(=O)O[C@H]1C[C@@]2(C)[C@@H](C[C@@H](O)[C@H]3[C@@]4(C)CC[C@@H](O)[C@@H](C)[C@@H]4CC[C@@]32C)/C1=C(\CCC=C(C)C)C(=O)NC(C)c1ccc(Cl)c(Cl)c1 (mixture of isomers) | > 50 µM | 32.3 µM | 7.2 µM | – | –
CC[C@H]1CN2CCc3cc(OC)c(OC)cc3[C@@H]2C[C@@H]1C[C@H]1NCCc2cc(OC)c(OC)cc21 [EMETINE] | 0.02 µM | – | – | – | –
CC(=O)O[C@H]1C[C@@]2(C)[C@@H](C[C@@H](O)[C@H]3[C@@]4(C)CC[C@@H](O)[C@@H](C)[C@@H]4CC[C@@]32C)/C1=C(\CCC=C(C)C)C(=O)O [FUSIDIC ACID] | – | 9.25 µM (≈ 4.78 µg/mL) | 0.24 µM (≈ 0.124 µg/mL) | 31 µM (≈ 16 µg/mL) | 0.03 to 0.05
CO[C@H]1/C=C/O[C@@]2(C)Oc3c(C)c(O)c4c(O)c(c(/C=N/N5CCN(C)CC5)c(O)c4c3C2=O)NC(=O)/C(C)=C\C=C\[C@H](C)[C@H](O)[C@@H](C)[C@@H](O)[C@@H](C)[C@H](OC(C)=O)[C@@H]1C [RIFAMPIN] | – | 0.009 µM (≈ 0.00741 µg/mL) | 0.02 µM (≈ 0.0165 µg/mL) | – | –
